Values joined by “and” are separate entries in the source; they are usually repeats but may differ in a detail not shown here. Equal entries are not always repeated.
Legend:
[1] = biological target: T1, Polyunsaturated fatty acid 5-lipoxygenase (Homo sapiens, UniProt P09917); assay: In vitro 5-lipoxygenase inhibitory activity against calcium ionophore (A23187) induced LTB4 formation in human whole blood; assay type: functional, tissue-based
T1 sequence (P09917 whole entry): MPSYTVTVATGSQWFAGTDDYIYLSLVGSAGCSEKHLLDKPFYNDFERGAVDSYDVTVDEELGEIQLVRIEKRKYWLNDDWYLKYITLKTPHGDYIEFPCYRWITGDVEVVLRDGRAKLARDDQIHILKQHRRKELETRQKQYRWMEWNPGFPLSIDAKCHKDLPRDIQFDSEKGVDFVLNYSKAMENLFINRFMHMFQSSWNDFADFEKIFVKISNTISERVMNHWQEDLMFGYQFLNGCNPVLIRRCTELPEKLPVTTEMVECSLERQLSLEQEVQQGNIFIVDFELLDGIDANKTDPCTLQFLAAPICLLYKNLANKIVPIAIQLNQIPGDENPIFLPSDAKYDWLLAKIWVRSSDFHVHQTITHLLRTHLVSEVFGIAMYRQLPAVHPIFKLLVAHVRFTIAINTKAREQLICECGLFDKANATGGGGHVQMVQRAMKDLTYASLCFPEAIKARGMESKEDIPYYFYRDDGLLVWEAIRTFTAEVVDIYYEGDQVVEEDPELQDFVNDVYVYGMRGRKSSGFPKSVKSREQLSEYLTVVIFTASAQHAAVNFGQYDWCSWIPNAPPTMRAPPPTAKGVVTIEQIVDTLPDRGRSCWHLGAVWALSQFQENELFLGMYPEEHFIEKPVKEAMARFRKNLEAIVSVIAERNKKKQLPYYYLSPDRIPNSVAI

[2] = biological target: T2, Polyunsaturated fatty acid 5-lipoxygenase (Rattus norvegicus, UniProt P12527); assay: In vitro 5-lipoxygenase inhibitory activity against calcium ionophore (A23187) induced LTB4 formation in rat polymorphonuclear leukocytes; assay type: functional, cell-based
T2 sequence (P12527 whole entry): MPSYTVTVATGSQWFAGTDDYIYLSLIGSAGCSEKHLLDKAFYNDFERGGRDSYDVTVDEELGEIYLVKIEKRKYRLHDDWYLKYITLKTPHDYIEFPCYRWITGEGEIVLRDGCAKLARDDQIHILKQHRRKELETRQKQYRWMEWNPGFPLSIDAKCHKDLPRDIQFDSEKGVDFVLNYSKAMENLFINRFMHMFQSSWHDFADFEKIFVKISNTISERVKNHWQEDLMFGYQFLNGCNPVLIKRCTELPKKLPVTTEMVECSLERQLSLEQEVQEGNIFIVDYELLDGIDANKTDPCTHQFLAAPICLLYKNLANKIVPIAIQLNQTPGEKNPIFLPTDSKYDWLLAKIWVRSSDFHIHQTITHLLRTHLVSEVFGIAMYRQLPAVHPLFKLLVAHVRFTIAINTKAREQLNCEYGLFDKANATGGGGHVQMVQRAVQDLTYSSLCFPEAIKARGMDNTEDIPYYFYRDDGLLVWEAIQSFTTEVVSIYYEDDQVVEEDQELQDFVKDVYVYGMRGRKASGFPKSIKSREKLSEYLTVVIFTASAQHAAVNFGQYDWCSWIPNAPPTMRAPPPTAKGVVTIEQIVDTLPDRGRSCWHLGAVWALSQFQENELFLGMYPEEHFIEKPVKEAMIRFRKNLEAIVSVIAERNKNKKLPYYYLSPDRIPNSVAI

[3] = Cmax in cynomolgus monkey (PO dose); assay type: ADME, organism-based, Macaca fascicularis; design: route oral; conditions: in vivo
Procedure, shortened: (§1)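 Cynomolgus monkeys (n=2) dosed orally, 113 or 112 µmol/kg, as suspension in 0.2% HPMC. Plasma from serial blood samples deproteinized with 2 volumes methanol, run on C18 reversed-phase HPLC (55% acetonitrile, 10 mM acetohydroxamic acid, 8 mM triethylamine acetate, pH 6.5), UV 260 nm against external calibration curve. Mean of two animals.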

[4] = Cmax in rat (PO dose); assay type: ADME, organism-based; design: route oral; conditions: in vivo
Procedure, shortened: (§2)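 Rats dosed by oral gavage at 200 µmol/kg. Tail-vein blood drawn at about 1 h intervals; plasma analysed by HPLC. Mean of data from two animals.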

[5] = T1/2 in dog (PO dose); assay type: ADME, organism-based; conditions: in vivo
Procedure, shortened: (§3)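 Dogs (n=2) given 113 or 112 µmol/kg orally. Blood sampled at various times; plasma deproteinized with methanol and quantified by reversed-phase C18 HPLC with UV detection at 260 nm, external calibration. Values are means of two animals.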

[6] = T1/2 in cynomolgus monkey (PO dose); assay type: ADME, organism-based, Macaca fascicularis; conditions: in vivo; procedure, shortened: as §1
[7] = Plasma Tmax in rat (PO dose); assay type: ADME, organism-based; procedure, shortened: as §2
[8] = Tmax in dog (PO dose); assay type: ADME, organism-based, Canis lupus familiaris; conditions: in vivo; procedure, shortened: as §3
[9] = Tmax in cynomolgus monkey (PO dose); assay type: ADME, organism-based, Macaca fascicularis; conditions: in vivo; procedure, shortened: as §1
[10] = Tmax in rat (PO dose); assay type: ADME, organism-based; conditions: in vivo; procedure, shortened: as §2
Cyclooxygenase [11] = biological target: T3, Cyclooxygenase (Homo sapiens, UniProt P35354+P23219); assay: In vitro cyclooxygenase inhibitory activity at 100 uM against calcium ionophore (A23187) induced thromboxane formation in human whole blood; assay type: functional, tissue-based
Procedure, shortened: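 Human whole blood challenged with calcium ionophore A23187; thromboxane measured by enzyme immunoassay as COX readout. Duplicate assays; percent inhibition at highest tested concentration.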

[12] = biological target: Cyclooxygenase (Rattus norvegicus) (UniProt P35355+Q63921); assay: In vitro cyclooxygenase inhibitory activity at 100 uM against calcium ionophore (A23187) induced thromboxane formation in rat polymorphonuclear leukocytes; assay type: functional, cell-based
Procedure, shortened: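 Rat polymorphonuclear leukocytes stimulated with calcium ionophore A23187; thromboxane determined by enzyme immunoassay. Duplicate assays; percent inhibition reported at highest concentration tested.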

Rattus norvegicus = assay: In vivo inhibition of rat anaphylaxis leukotriene formation from peritoneal fluids, 1 hr after an oral dose of 200 uM/Kg; assay type: functional
Procedure, shortened: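 Rats given 200 µmol/kg orally 1 h before antibody-antigen challenge inducing peritoneal leukotriene biosynthesis; LTE4 in peritoneal fluid measured. Mean of eight rats; percent inhibition versus control group mean; significance by one-way ANOVA with Tukey's multiple comparison.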

Cmax in dog (PO dose) = conditions: in vivo
[13] = biological target: Prostaglandin G/H synthase 1 (Ovis aries) (UniProt P05979); assay: Compound at 100 uM was tested in vitro for inhibition of Prostaglandin G/H synthase sheep seminal vesicle
Sequence of Prostaglandin G/H synthase 1 (Ovis aries) (P05979 whole entry, looked up): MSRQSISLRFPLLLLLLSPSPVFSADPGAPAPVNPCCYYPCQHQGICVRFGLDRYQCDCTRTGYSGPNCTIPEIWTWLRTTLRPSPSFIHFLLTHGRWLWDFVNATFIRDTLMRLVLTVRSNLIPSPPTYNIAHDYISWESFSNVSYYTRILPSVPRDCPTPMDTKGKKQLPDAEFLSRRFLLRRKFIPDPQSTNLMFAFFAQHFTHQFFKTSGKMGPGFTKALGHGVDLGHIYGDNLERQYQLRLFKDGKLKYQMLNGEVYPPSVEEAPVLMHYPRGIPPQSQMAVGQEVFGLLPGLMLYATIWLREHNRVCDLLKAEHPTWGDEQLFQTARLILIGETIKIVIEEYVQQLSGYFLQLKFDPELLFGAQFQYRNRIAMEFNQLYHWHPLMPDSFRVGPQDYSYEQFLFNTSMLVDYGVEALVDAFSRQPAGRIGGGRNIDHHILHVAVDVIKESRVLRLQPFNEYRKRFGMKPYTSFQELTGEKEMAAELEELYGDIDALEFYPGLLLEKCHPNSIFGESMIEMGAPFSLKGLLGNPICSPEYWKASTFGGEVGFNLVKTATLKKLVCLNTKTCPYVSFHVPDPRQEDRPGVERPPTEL

[14] = biological target: T1, Polyunsaturated fatty acid 5-lipoxygenase; assay: In vitro 5-lipoxygenase inhibitory activity against calcium ionophore (A23187) induced LTB4 formation in human whole blood.
Cyclooxygenase [15] = biological target: T4, Cyclooxygenase (Rattus norvegicus, UniProt P35355+Q63921); assay: In vitro cyclooxygenase inhibitory activity against calcium ionophore (A23187) induced thromboxane formation in rat polymorphonuclear leukocytes; assay type: functional, cell-based
T4 sequence (P35355 whole entry): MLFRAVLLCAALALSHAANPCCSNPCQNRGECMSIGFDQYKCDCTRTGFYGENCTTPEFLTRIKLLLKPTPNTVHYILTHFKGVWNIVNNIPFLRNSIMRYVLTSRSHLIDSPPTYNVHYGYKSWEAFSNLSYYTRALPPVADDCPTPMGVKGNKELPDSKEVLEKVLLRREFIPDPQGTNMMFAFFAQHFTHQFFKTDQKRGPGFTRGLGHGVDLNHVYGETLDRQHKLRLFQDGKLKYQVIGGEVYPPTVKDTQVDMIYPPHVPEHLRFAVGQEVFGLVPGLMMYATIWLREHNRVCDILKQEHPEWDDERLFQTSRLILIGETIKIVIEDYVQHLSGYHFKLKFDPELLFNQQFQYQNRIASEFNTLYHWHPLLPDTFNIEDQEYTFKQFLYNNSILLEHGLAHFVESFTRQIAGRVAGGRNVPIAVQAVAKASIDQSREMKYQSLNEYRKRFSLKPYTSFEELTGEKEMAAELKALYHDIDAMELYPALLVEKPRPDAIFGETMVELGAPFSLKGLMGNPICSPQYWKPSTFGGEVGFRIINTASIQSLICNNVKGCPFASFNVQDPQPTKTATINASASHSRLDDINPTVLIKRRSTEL
T4 sequence (Q63921 whole entry): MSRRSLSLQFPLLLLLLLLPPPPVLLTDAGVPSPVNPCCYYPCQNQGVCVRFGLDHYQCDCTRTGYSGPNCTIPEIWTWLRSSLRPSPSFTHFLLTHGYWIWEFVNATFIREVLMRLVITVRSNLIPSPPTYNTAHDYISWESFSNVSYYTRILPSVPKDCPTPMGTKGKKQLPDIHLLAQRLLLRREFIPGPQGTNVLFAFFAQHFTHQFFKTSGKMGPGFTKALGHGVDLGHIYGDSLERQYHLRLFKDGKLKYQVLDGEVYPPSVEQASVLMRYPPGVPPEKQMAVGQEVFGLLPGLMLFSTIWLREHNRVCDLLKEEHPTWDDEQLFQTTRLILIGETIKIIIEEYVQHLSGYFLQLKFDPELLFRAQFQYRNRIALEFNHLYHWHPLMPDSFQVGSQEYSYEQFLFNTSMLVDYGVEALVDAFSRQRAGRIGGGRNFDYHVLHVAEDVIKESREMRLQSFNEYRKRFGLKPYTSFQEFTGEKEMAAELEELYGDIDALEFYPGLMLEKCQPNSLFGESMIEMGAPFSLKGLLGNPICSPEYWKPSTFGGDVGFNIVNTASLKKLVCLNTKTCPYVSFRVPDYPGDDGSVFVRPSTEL
Procedure, shortened: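 Rat polymorphonuclear leukocytes, intact cells, stimulated with calcium ionophore A23187. Thromboxane quantified by enzyme immunoassay. Duplicate assays.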

Cyclooxygenase [16] = biological target: T3, Cyclooxygenase; assay: In vitro cyclooxygenase inhibitory activity against calcium ionophore (A23187) induced thromboxane formation in human whole blood; assay type: functional, tissue-based
Procedure, shortened: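 Human whole blood stimulated with calcium ionophore A23187. Thromboxane measured by enzyme immunoassay. Assays in duplicate.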

[17] = biological target: Prostaglandin G/H synthase 1 (Ovis aries) (UniProt P05979); assay: Compound was tested in vitro for inhibition of Prostaglandin G/H synthase sheep seminal vesicle

Row | Compound | IC50 [1] | IC50 [2] | Cmax [3] | Cmax [4] | half-life [5] | half-life [6] | Tmax [7] | Tmax [8] | Tmax [9] | Tmax [10] | inhibition (Cyclooxygenase [11]) | inhibition [12] | ED50 (Rattus norvegicus) | Cmax (Cmax in dog (PO dose)) | inhibition [13] | IC50 [14] | IC50 (Cyclooxygenase [15]) | IC50 (Cyclooxygenase [16]) | IC50 [17]
1 | O=C1NCCN(c2ccccc2)N1 | 5.8 µM | 4.6 µM | 74 µM | 130 µM | 48 min | 60 min | 1 h | 18 min | 2 h | 1 h | 0% | 28% | 7 mg/kg | 132 µM | 4% | 5.8 µM and 9.2 µM |  |  | 
2 | O=C1CCN(c2ccccc2)N1 [PHENIDONE] |  |  |  |  |  |  |  |  |  |  |  |  |  |  |  |  | 13 µM | 12 µM | 94 µM
